Measured values taken from ChEMBL document CHEMBL1135850, “P1 Phenethyl peptide boronic acid inhibitors of HCV NS3 protease” (Bioorg Med Chem Lett, 2002).
Peptide text beside a SMILES is read from it. * marks the point of attachment. X3 = CC1(C)[C@@H]2C[C@H]3OB([C@H](CCc4cccc(C(F)(F)F)c4)N*)O[C@@]3(C)[C@H]1C2; X4 = CC1(C)[C@@H]2C[C@H]3OB([C@H](CCc4cccc(F)c4)N*)O[C@@]3(C)[C@H]1C2; X1 = CC1(C)[C@@H]2C[C@H]3OB([C@H](CCc4ccccc4F)N*)O[C@@]3(C)[C@H]1C2; X6 = CC1(C)[C@@H]2C[C@H]3OB([C@H](CCCc4ccccc4)N*)O[C@@]3(C)[C@H]1C2; X15 = CC1(C)[C@@H]2C[C@H]3OB([C@H](Cc4ccccc4)N*)O[C@@]3(C)[C@H]1C2; X12 = CC(C)CC[C@H](N*)B1O[C@@H]2C[C@@H]3C[C@@H](C3(C)C)[C@]2(C)O1; X9 = CC1(C)[C@@H]2C[C@H]3OB([C@@H](N*)c4ccccc4)O[C@@]3(C)[C@H]1C2; X11 = CCCCCC[C@H](N*)B1O[C@@H]2C[C@@H]3C[C@@H](C3(C)C)[C@]2(C)O1; X13 = CCCCC[C@H](N*)B1O[C@@H]2C[C@@H]3C[C@@H](C3(C)C)[C@]2(C)O1; X14 = CCCC[C@H](N*)B1O[C@@H]2C[C@@H]3C[C@@H](C3(C)C)[C@]2(C)O1

Target: T1, Neutrophil elastase (Homo sapiens, UniProt P08246)
T1 sequence (P08246 whole entry): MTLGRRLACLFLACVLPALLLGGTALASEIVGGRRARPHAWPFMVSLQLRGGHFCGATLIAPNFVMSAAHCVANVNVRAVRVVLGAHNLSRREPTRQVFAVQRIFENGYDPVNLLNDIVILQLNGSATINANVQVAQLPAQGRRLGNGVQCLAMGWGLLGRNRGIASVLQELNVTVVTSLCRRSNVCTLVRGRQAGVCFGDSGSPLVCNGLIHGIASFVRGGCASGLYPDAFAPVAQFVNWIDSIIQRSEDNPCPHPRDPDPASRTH
Test: Inhibitory concentration against Human leukocyte Elastase
Method in brief: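 Human neutrophil elastase (stock 1 mg/mL in PBS with 10% glycerol) with MeO-Suc-Ala-Ala-Pro-Val-p-nitroanilide substrate in PBS at room temperature, DMSO ≤2%. Inhibitors were tested as pinanediol esters. Substrate hydrolysis was followed at 405 nm to derive kinetic parameters.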

Row | Structure (SMILES) | IC50
1 | CC(C)[C@H](NC(=O)[C@H](CCC(=O)O)NC(=O)[C@@H](N)CC(=O)O)C(=O)N[C@H](C(=O)N1CCC[C@@H]1C(=O)N[C@@H](CCc1ccc(Br)cc1)B1O[C@@H]2C[C@@H]3C[C@@H](C3(C)C)[C@]2(C)O1)C(C)C | 1600 nM
2 | CC(C)[C@H](NC(=O)[C@H](CCC(=O)O)NC(=O)[C@@H](N)CC(=O)O)C(=O)N[C@H](C(=O)N1CCC[C@@H]1C(=O)N[C@@H](CCc1ccc(C(C)(C)C)cc1)B1O[C@@H]2C[C@@H]3C[C@@H](C3(C)C)[C@]2(C)O1)C(C)C | 340 nM
3 | Cc1cccc(CC[C@H](NC(=O)[C@H]2CCCN2C(=O)[C@@H](NC(=O)[C@@H](NC(=O)[C@H](CCC(=O)O)NC(=O)[C@@H](N)CC(=O)O)C(C)C)C(C)C)B2O[C@@H]3C[C@@H]4C[C@@H](C4(C)C)[C@]3(C)O2)c1 | 5700 nM
4 | CC(C)[C@H](NC(=O)[C@H](CCC(=O)O)NC(=O)[C@@H](N)CC(=O)O)C(=O)N[C@H](C(=O)N1CCC[C@@H]1C(=O)N[C@@H](CCc1ccc(-c2ccccc2)cc1)B1O[C@@H]2C[C@@H]3C[C@@H](C3(C)C)[C@]2(C)O1)C(C)C | 900 nM

Target: NS3 (Hepatitis C virus, UniProt A3EZJ3)
Test: Binding affinity against Hepatitis C virus NS3 protease
Parameters: species or system Hepacivirus hominis
Method in brief: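 Continuous fluorescence assay with 4 nM NS3 protease plus NS4A cofactor peptide, in 50 mM Tris pH 7.0, 5 mM DTT, 50% glycerol, 2% CHAPS. Serially diluted inhibitors, given as boronic acid pinanediol esters, were preincubated with enzyme for 15 min. The reaction was started with the FRET ester substrate Ac-DED(EDANS)EEAbuψ[COO]ASK(DABCYL)-NH2 at ambient temperature and read at excitation 360 nm, emission 530 nm.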

Row | Structure (SMILES) | Ki
5 | CCCCCC[C@H](NC(=O)[C@@H]1CCCN1C(=O)[C@@H](NC(=O)[C@@H](NC(=O)[C@H](CCC(=O)O)NC(=O)[C@@H](N)CC(=O)O)C(C)C)C(C)C)B1O[C@@H]2C[C@@H]3C[C@@H](C3(C)C)[C@]2(C)O1 (H-DEVVP-X11) | 13 nM
6 | CC(C)[C@H](NC(=O)[C@H](CCC(=O)O)NC(=O)[C@@H](N)CC(=O)O)C(=O)N[C@H](C(=O)N1CCC[C@H]1C(=O)N[C@@H](CCc1ccccc1F)B1O[C@@H]2C[C@@H]3C[C@@H](C3(C)C)[C@]2(C)O1)C(C)C (H-DEVVP-X1) | 18 nM
7 | CC(C)[C@H](NC(=O)[C@H](CCC(=O)O)NC(=O)[C@@H](N)CC(=O)O)C(=O)N[C@H](C(=O)N1CCC[C@H]1C(=O)N[C@@H](CCc1ccc(Cl)cc1)B1O[C@@H]2C[C@@H]3C[C@@H](C3(C)C)[C@]2(C)O1)C(C)C | 2 nM
8 | CC(C)[C@H](NC(=O)[C@H](CCC(=O)O)NC(=O)[C@@H](N)CC(=O)O)C(=O)N[C@H](C(=O)N1CCC[C@H]1C(=O)N[C@@H](CCc1cccc(C(F)(F)F)c1)B1O[C@@H]2C[C@@H]3C[C@@H](C3(C)C)[C@]2(C)O1)C(C)C (H-DEVVP-X3) | 25 nM
9 | CC(C)[C@H](NC(=O)[C@H](CCC(=O)O)NC(=O)[C@@H](N)CC(=O)O)C(=O)N[C@H](C(=O)N1CCC[C@H]1C(=O)N[C@@H](CCc1ccc(C(F)(F)F)cc1)B1O[C@@H]2C[C@@H]3C[C@@H](C3(C)C)[C@]2(C)O1)C(C)C | 2 nM
10 | CC(C)[C@H](NC(=O)[C@H](CCC(=O)O)NC(=O)[C@@H](N)CC(=O)O)C(=O)N[C@H](C(=O)N1CCC[C@H]1C(=O)N[C@@H](CCc1ccccc1)B1O[C@@H]2C[C@@H]3C[C@@H](C3(C)C)[C@]2(C)O1)C(C)C | 8 nM
11 | CC(C)[C@H](NC(=O)[C@H](CCC(=O)O)NC(=O)[C@@H](N)CC(=O)O)C(=O)N[C@H](C(=O)N1CCC[C@H]1C(=O)N[C@@H](CCCCc1ccccc1)B1O[C@@H]2C[C@@H]3C[C@@H](C3(C)C)[C@]2(C)O1)C(C)C | 10 nM
12 | CC(C)[C@H](NC(=O)[C@H](CCC(=O)O)NC(=O)[C@@H](N)CC(=O)O)C(=O)N[C@H](C(=O)N1CCC[C@H]1C(=O)N[C@@H](CCc1ccc(-c2ccccc2)cc1)B1O[C@@H]2C[C@@H]3C[C@@H](C3(C)C)[C@]2(C)O1)C(C)C | 7 nM
13 | CC(C)[C@H](NC(=O)[C@H](CCC(=O)O)NC(=O)[C@@H](N)CC(=O)O)C(=O)N[C@H](C(=O)N1CCC[C@H]1C(=O)N[C@@H](CCc1ccc(O)cc1)B1O[C@@H]2C[C@@H]3C[C@@H](C3(C)C)[C@]2(C)O1)C(C)C | 8 nM
14 | CC(C)[C@H](NC(=O)[C@H](CCC(=O)O)NC(=O)[C@@H](N)CC(=O)O)C(=O)N[C@H](C(=O)N1CCC[C@H]1C(=O)N[C@@H](CCc1ccc(C2CCCCC2)cc1)B1O[C@@H]2C[C@@H]3C[C@@H](C3(C)C)[C@]2(C)O1)C(C)C | 3 nM
15 | CCCCC[C@H](NC(=O)[C@@H]1CCCN1C(=O)[C@@H](NC(=O)[C@@H](NC(=O)[C@H](CCC(=O)O)NC(=O)[C@@H](N)CC(=O)O)C(C)C)C(C)C)B1O[C@@H]2C[C@@H]3C[C@@H](C3(C)C)[C@]2(C)O1 (H-DEVVP-X13) | 12 nM
16 | CC(C)[C@H](NC(=O)[C@H](CCC(=O)O)NC(=O)[C@@H](N)CC(=O)O)C(=O)N[C@H](C(=O)N1CCC[C@H]1C(=O)N[C@@H](CCc1ccc(F)cc1)B1O[C@@H]2C[C@@H]3C[C@@H](C3(C)C)[C@]2(C)O1)C(C)C | 6 nM
17 | CC(C)[C@H](NC(=O)[C@H](CCC(=O)O)NC(=O)[C@@H](N)CC(=O)O)C(=O)N[C@H](C(=O)N1CCC[C@H]1C(=O)N[C@@H](CCCc1ccccc1)B1O[C@@H]2C[C@@H]3C[C@@H](C3(C)C)[C@]2(C)O1)C(C)C (H-DEVVP-X6) | 200 nM
18 | CCCC[C@H](NC(=O)[C@@H]1CCCN1C(=O)[C@@H](NC(=O)[C@@H](NC(=O)[C@H](CCC(=O)O)NC(=O)[C@@H](N)CC(=O)O)C(C)C)C(C)C)B1O[C@@H]2C[C@@H]3C[C@@H](C3(C)C)[C@]2(C)O1 (H-DEVVP-X14) | 11 nM
19 | CC(C)[C@H](NC(=O)[C@H](CCC(=O)O)NC(=O)[C@@H](N)CC(=O)O)C(=O)N[C@H](C(=O)N1CCC[C@H]1C(=O)N[C@@H](CCc1ccc(Br)cc1)B1O[C@@H]2C[C@@H]3C[C@@H](C3(C)C)[C@]2(C)O1)C(C)C | 4 nM
20 | CC(C)[C@H](NC(=O)[C@H](CCC(=O)O)NC(=O)[C@@H](N)CC(=O)O)C(=O)N[C@H](C(=O)N1CCC[C@H]1C(=O)N[C@@H](Cc1ccccc1)B1O[C@@H]2C[C@@H]3C[C@@H](C3(C)C)[C@]2(C)O1)C(C)C (H-DEVVP-X15) | 500 nM
21 | CC(C)[C@H](NC(=O)[C@H](CCC(=O)O)NC(=O)[C@@H](N)CC(=O)O)C(=O)N[C@H](C(=O)N1CCC[C@H]1C(=O)N[C@@H](CCc1ccc(C(C)(C)C)cc1)B1O[C@@H]2C[C@@H]3C[C@@H](C3(C)C)[C@]2(C)O1)C(C)C | 3 nM
22 | CC(C)C[C@H](NC(=O)[C@@H]1CCCN1C(=O)[C@@H](NC(=O)[C@@H](NC(=O)[C@H](CCC(=O)O)NC(=O)[C@@H](N)CC(=O)O)C(C)C)C(C)C)B1O[C@@H]2C[C@@H]3C[C@@H](C3(C)C)[C@]2(C)O1 | 8 nM
23 | Cc1cccc(CC[C@H](NC(=O)[C@@H]2CCCN2C(=O)[C@@H](NC(=O)[C@@H](NC(=O)[C@H](CCC(=O)O)NC(=O)[C@@H](N)CC(=O)O)C(C)C)C(C)C)B2O[C@@H]3C[C@@H]4C[C@@H](C4(C)C)[C@]3(C)O2)c1 | 34 nM
24 | CC(C)CC[C@H](NC(=O)[C@@H]1CCCN1C(=O)[C@@H](NC(=O)[C@@H](NC(=O)[C@H](CCC(=O)O)NC(=O)[C@@H](N)CC(=O)O)C(C)C)C(C)C)B1O[C@@H]2C[C@@H]3C[C@@H](C3(C)C)[C@]2(C)O1 (H-DEVVP-X12) | 39 nM
25 | CC(C)[C@H](NC(=O)[C@H](CCC(=O)O)NC(=O)[C@@H](N)CC(=O)O)C(=O)N[C@H](C(=O)N1CCC[C@H]1C(=O)N[C@@H](CCc1cccc(F)c1)B1O[C@@H]2C[C@@H]3C[C@@H](C3(C)C)[C@]2(C)O1)C(C)C (H-DEVVP-X4) | 9 nM
26 | COc1ccc(CC[C@H](NC(=O)[C@@H]2CCCN2C(=O)[C@@H](NC(=O)[C@@H](NC(=O)[C@H](CCC(=O)O)NC(=O)[C@@H](N)CC(=O)O)C(C)C)C(C)C)B2O[C@@H]3C[C@@H]4C[C@@H](C4(C)C)[C@]3(C)O2)cc1 | 3 nM
27 | CC(C)[C@H](NC(=O)[C@H](CCC(=O)O)NC(=O)[C@@H](N)CC(=O)O)C(=O)N[C@H](C(=O)N1CCC[C@H]1C(=O)N[C@H](B1O[C@@H]2C[C@@H]3C[C@@H](C3(C)C)[C@]2(C)O1)c1ccccc1)C(C)C (H-DEVVP-X9) | 900 nM
28 | CC(C)CCC[C@H](NC(=O)[C@@H]1CCCN1C(=O)[C@@H](NC(=O)[C@@H](NC(=O)[C@H](CCC(=O)O)NC(=O)[C@@H](N)CC(=O)O)C(C)C)C(C)C)B1O[C@@H]2C[C@@H]3C[C@@H](C3(C)C)[C@]2(C)O1 | 7 nM
29 | Cc1ccc(CC[C@H](NC(=O)[C@@H]2CCCN2C(=O)[C@@H](NC(=O)[C@@H](NC(=O)[C@H](CCC(=O)O)NC(=O)[C@@H](N)CC(=O)O)C(C)C)C(C)C)B2O[C@@H]3C[C@@H]4C[C@@H](C4(C)C)[C@]3(C)O2)cc1 | 17 nM
30 | CC[C@H](NC(=O)[C@@H]1CCCN1C(=O)[C@@H](NC(=O)[C@@H](NC(=O)[C@H](CCC(=O)O)NC(=O)[C@@H](N)CC(=O)O)C(C)C)C(C)C)B1O[C@@H]2C[C@@H]3C[C@@H](C3(C)C)[C@]2(C)O1 | 8 nM
31 | CC(C)[C@H](NC(=O)[C@H](CCC(=O)O)NC(=O)[C@@H](N)CC(=O)O)C(=O)N[C@H](C(=O)N1CCC[C@H]1C(=O)N[C@@H](CCc1ccc(Oc2ccccc2)cc1)B1O[C@@H]2C[C@@H]3C[C@@H](C3(C)C)[C@]2(C)O1)C(C)C | 3 nM
32 | CC(C)c1ccc(CC[C@H](NC(=O)[C@@H]2CCCN2C(=O)[C@@H](NC(=O)[C@@H](NC(=O)[C@H](CCC(=O)O)NC(=O)[C@@H](N)CC(=O)O)C(C)C)C(C)C)B2O[C@@H]3C[C@@H]4C[C@@H](C4(C)C)[C@]3(C)O2)cc1 | 5 nM
